CHOP inhibitor = inhibitors of CHOP promoter induction, primary screen, cell-based, unfolded protein response, luciferase reporter | CHO-K1 CHOP-promoter luciferase, tunicamycin-induced, 15-18 h | inhibition, % at 10 µM | 3.8% of 220,000 active | AID 2732, 2010;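 active means compounds that reduced the stress-induced luciferase reporter signal by more than about 70% of percent inhibition, limit read from the data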;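 further: 0% = tunicamycin plus vehicle and 100% = wells without tunicamycin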
UPR XBP1 act = activators of adaptive XBP1 UPR arm, primary screen, cell-based, CHO-XBP1 luciferase reporter, luminescence, uHTS. IRE1-XBP1 UPR activation; percent of tunicamycin response, DMSO as zero. activation, % at 20 µM. 0.33% of 330,000 active. AID 463104, 2010;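 active means versus positive control, 20 µM dose yields 30% or more activation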;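 further: 100% = tunicamycin at 10 µg/mL and 0% = DMSO only wells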
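Material: CHO-XBP1 cells stably carrying IRE1-XBP1-driven luciferase reporter | Medium: F12 with 10% serum | Compound dosing: 20 µM single concentration, DMSO 1% | Incubation: Overnight seeding at 37 °C, 6 h compound treatment at 37 °C | Detection: Steady-Glo luminescence read | Read-out basis: % activation of reporter signal versus tunicamycin and DMSO controls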
GRIN3A LBD mod = binders of NR3A ligand-binding domain, primary screen, biophysical, differential scanning fluorimetry, uHTS | Tm shift relative to glycine control, % at 25 µM | AID 1259313, 2017 | Glutamate receptor ionotropic, NMDA 3A (GRIN3A) ligand-binding domain | NR3A LBD differential scanning fluorimetry, Tm shift; 0% = protein alone, 100% = glycine-bound protein | 2.5% of 340,000 active;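 active means melting temperature shift of at least 10% of the positive control shift, at one fixed dose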
MPTP inh = mitochondrial permeability transition pore inhibitors, primary screen, biochemical, isolated mouse mitochondria, absorbance | inhibition, % at 10 µM | AID 602449, 2012 | 1.4% of 360,000 active | Ca2+ swelling absorbance, 30 min;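 active means inhibition of 50% or more, scaled per plate between neutral and stimulator controls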;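 further: 0% = DMSO wells given calcium and 100% = 1 mM EGTA wells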
CHOP UPR activ = activators of apoptotic CHOP UPR arm, primary screen, cell-based, CHO-CHOP luciferase reporter, luminescence, uHTS | 0.34% of 330,000 active | UPR activation; percent of tunicamycin response over DMSO baseline | activation, % at 10 µM | AID 449763, 2010;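 active means at 10 µM dose, activation of 40% or more, normalized to positive control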;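 further: 100% = tunicamycin at 10 µg/mL and 0% = DMSO alone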
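Material: CHO-CHOP cells, stable luciferase reporter of PERK-eIF2a-CHOP signalling; quantity: 500 reporter cells seeded per well; buffer or medium: F12 medium containing 10% fetal bovine serum; compound: one dose, 10 µM in 0.5% DMSO; incubation: 6 h compound treatment, 37 °C; measured by: Steady-Glo luciferase luminescence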
aDG glyco act = activators of alpha-DG glycosylation, primary screen, uHTS, Pro5-aDG cells, AlphaScreen; alpha-DG glycosylation AlphaScreen (IIH6); 0% Pro5, 100% B10-LARGE cell signal; activation, % at 10 µM; 0.22% of 360,000 active;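 active means activation of at least 8% versus controls, or a plate z-score of at least 8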;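 further: Pro5 are CHO cells carrying HIG-tagged alpha-DG that lacks glycosylation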
CHOP UPR conf = activators of apoptotic CHOP UPR arm, confirmation, cell-based, CHO-CHOP luciferase reporter, single concentration; shares compounds with CHOP UPR activ; CHO-CHOP cells, CHOP-luciferase reporter luminescence; percent of tunicamycin response, DMSO as zero; activation, % at 10 µM; 64% of 1,000 active; AID 463112, 2010; in the data active means activation above about 33%;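 further: 0% = DMSO wells and 100% = tunicamycin 10 µg/mL wells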
Active calls of the source: *; · = no result shown. In the library only some 5.6% were active in any assay of this set; here they are far more common.

SMILES | CHOP inhibitor | UPR XBP1 act | GRIN3A LBD mod | MPTP inh | CHOP UPR activ | aDG glyco act | CHOP UPR conf
COC(=O)Cn1c(=NC(=O)c2ccc([N+](=O)[O-])s2)sc2cc(Br)ccc21 | 45 | 11 | · | · | 50* | · | 24
O=C(C=C=Nc1ccccc1)C(=O)N=C=Cc1ccccc1 | 96* | 1 | 5 | 6 | 225* | 0 | 135*
CN(CCN1CCOCC1)C(=O)c1cc(COc2ccc(F)c(F)c2)on1 | · | 1 | 0 | 0 | 2 | 0 | ·
Cc1ccc(/C=C/C(=O)NC2CCCCCCC2)o1 | 54 | 4 | -2 | 2 | 125* | 0 | 3
Cc1ccc(OCC(=O)Nc2ccc3oc(=O)ccc3c2)cc1 | · | 3 | -18 | 0 | 1 | 0 | ·
COc1ccc(-c2[nH]ncc2/C=C(/C#N)C(=O)NC2CCCCC2)cc1 | 31 | -1 | -7 | 2 | 0 | 0 | ·
Cc1nnc(NC(=O)c2nc(S(=O)(=O)Cc3ccccc3)ncc2Cl)s1 | · | -11 | 2 | 0 | 41* | 0 | 11
CCC(C)n1c(SCC(=O)NC2CCS(=O)(=O)C2)nc2ccccc2c1=O (stereo not given) | · | -2 | -2 | -2 | -1 | 0 | ·
Cc1nn(-c2cccc3cccnc23)c(=O)c2ccccc12 | 40 | 0 | -3 | -2 | 45* | 0 | -1
COc1cc(/C=C/C(=O)c2ccc3c(c2)OCCO3)cc(Br)c1OCC(=O)N(C)C | · | 13 | 0 | 0 | 135* | 0 | 272*
Cc1ccc(C(=O)Sc2cccccc2=O)cc1 | · | 0 | 0 | 1 | 112* | 0 | 17
O=C1/C(=C/c2ccc(N3CCOCC3)o2)SC(=Nc2ccccc2)N1CCc1c[nH]c2ccccc12 | -20 | -10 | 6 | -1 | 110* | -1 | 36*
C/C(=N\NC(=O)c1cc(O)ccc1O)c1cccc(NC(=O)c2ccc(Cl)cc2)c1 | · | 11 | 5 | -2 | 72* | 0 | 5
COc1cc(/C=C2\COC/C(=C\c3ccc(O)c(OC)c3)C2=O)ccc1O | 41 | -6 | 26* | 5 | 140* | 0 | 112*
COc1ccc(NC(=O)c2nc(S(=O)(=O)Cc3cccc(C)c3)ncc2Cl)c(OC)c1 | · | -5 | 0 | 0 | 61* | 0 | 296*
O=C(COc1ccccc1Cl)NC1CC1 | · | 2 | 1 | 0 | 1 | 0 | ·
O=C1C=C(Nc2ccc(F)cc2)c2ccccc2C1=O | · | 2 | 0 | 2 | 62* | 8.9* | 9
COCCN=c1scc(-c2cccs2)n1/N=C/c1ccc(O)c(O)c1O | -150 | 8 | 0 | 8 | 347* | 0 | 104*
C=CCn1c(O)c(N=NC(=S)Nc2ccccc2C)c2cc(S(=O)(=O)N3CCOCC3)ccc21 | -88 | 3 | -3 | 1 | 45* | 0 | 31
COc1ccc(-c2nc(-c3ccccc3)nc(Cl)c2C#N)cc1 | 53 | 72* | -6 | 5 | 81* | 0 | 33*
Cc1cccc(C)c1NC1=NC(=S)N(c2ccccc2)C12CCOC(C)(C)C2 (stereo not given) | -17 | -1 | 0 | -2 | -1 | 0 | ·
O=[N+]([O-])c1cc(O)c2ncccc2c1 | 45 | 13 | -2 | · | 109* | · | 88*
CCN(Cc1ccccc1)S(=O)(=O)c1ccc2oc(C(=O)O)c(C)c2c1 | -11 | 1 | 0 | 0 | 0 | 0 | ·
COc1ccc2c(CC(=O)Nc3ncc(C)s3)coc2c1 | 36 | 0 | 0 | -2 | 0 | 0 | ·
CC1(C(=O)NS(=O)(=O)c2ccc(Cl)cc2)CCN1C(=O)CCc1ccccc1 (stereo not given) | · | · | · | 0 | · | 0 | ·
SMILES | CHOP inhibitor | UPR XBP1 act | GRIN3A LBD mod | MPTP inh | CHOP UPR activ | aDG glyco act | CHOP UPR conf
CCOC(=O)c1cc(-c2ccccc2)n(CC(=O)Nc2cc(OC)cc(OC)c2)c1C | 24 | -1 | 5 | 38 | 0 | 0 | ·
CC1C=Cc2ccccc2N1C(=O)c1ccccc1 (stereo not given) | 11 | -4 | -1 | -2 | -3 | 0 | ·
O=C(C[C@H]1C[C@H](C(=O)N2CCCCC2)[C@@]2(CCc3ccccc3)c3[nH]c4ccc(Cl)cc4c3CCN2C1=O)NCCN1CCOCC1 | · | -5 | 0 | -1 | 52* | 1 | 0
O=C(Nc1ccc(Cl)c(Cl)c1)OCCNC(=O)c1ccncc1 | 1 | 0 | -2 | 35 | 1 | 0 | ·
O=C(CC(=O)c1cccs1)c1ccncc1 | · | · | -1 | -5 | · | 0 | ·
Cc1cc(C)nc(S/C=C/C(=O)c2ccccc2F)n1 | 85* | 0 | 0 | 3 | 73* | 0 | 8
Cc1ccc2c(C(=O)CCl)c(C)[nH]c2c1 | -220 | -6 | 0 | 4 | 479* | 1 | 274*
CCCc1[nH]n(-c2ccc([N+](=O)[O-])cc2)c(=O)c1C=NCCc1ccc(OC)c(OC)c1 | 19 | 8 | -1 | 3 | 0 | 0 | ·
COc1ccc(C(C(=O)NC2CCCCC2)N(C(=O)CCl)c2ccc(C)cc2)cc1 (stereo not given) | 40 | 2 | -2 | 2 | 62* | 0 | 29
Cc1ccc(S(=O)(=O)NCc2ccc(C(=O)N3CCN(c4ccccn4)CC3)cc2)cc1 | 17 | 0 | 3 | -2 | -2 | 0 | ·
CCOC(=O)C1=C(CCl)NC(=O)NC1c1ccc2c(c1)OCO2 (stereo not given) | · | -5 | 0 | -1 | 44* | 0 | 37*
Cc1cc(NS(=O)(=O)c2ccc(NC(=O)CSc3nc4ncc(Br)cc4[nH]3)cc2)nc(C)n1 | 19 | -2 | -9 | 1 | -1 | 0 | ·
NC(=NCc1ccc(Cl)c(Cl)c1)NC(=O)c1nc(Cl)c(N)nc1N | -18 | · | · | · | · | · | ·
Cc1noc(C)c1-c1ccc2nc[nH]c(=O)c2c1 | · | 3 | 1 | -1 | 0 | 0 | ·
O=C(/C=C/c1ccc(Cl)cc1)c1ccc([N+](=O)[O-])o1 | · | -6 | -19 | -1 | 69* | -1 | 22
CC(=O)Nc1cccc(-c2csc(C(O)c3ccccc3)n2)c1 (stereo not given) | · | · | · | 1 | · | 0 | ·
CCOc1ccc(C(=O)Nc2nnc(SCC(=O)NCC3CCCO3)s2)cc1OCC (stereo not given) | · | 0 | 0 | -1 | 1 | 0 | ·
O=C(COC(=O)c1cc(=O)[nH]c2ccccc12)NCCc1ccccc1 | · | 1 | 1 | -1 | 2 | 0 | ·
O=S1(=O)Nc2c(ccc3cccnc23)-c2ccccc21 | · | 1 | · | -4 | 346* | 0 | 425*

Screening data deposited in PubChem by several laboratories.
